Measurements published in ChEMBL document CHEMBL3352173, “Optimization of pyrrolamide topoisomerase II inhibitors toward identification of an antibacterial clinical candidate (AZD5099)” (J Med Chem, 2014).
≈ marks a conversion by molar mass, not a printed value.

Assays:
Haemophilus influenzae = assay: Antimicrobial activity against Haemophilus influenzae by broth microdilution/CLSI method; assay type: functional; settings: Haemophilus influenzae; read-out: MIC
DNA gyrase subunit B = DNA gyrase subunit B (Staphylococcus aureus, UniProt P0A0K8); assay: Inhibition of ATPase activity of Staphylococcus aureus GyrB
Method in brief: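 IC50 was determined against S. aureus GyrB in the routine screening assay. The enzyme concentration limits resolution below 10 nM.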

Streptococcus pneumoniae = assay: Antibacterial activity against Streptococcus pneumoniae by broth microdilution/CLSI method; assay type: functional; settings: Streptococcus pneumoniae; read-out: MIC
Streptococcus pyogenes = assay: Antimicrobial activity against Streptococcus pyogenes by broth microdilution/CLSI method; assay type: functional
Staphylococcus aureus [1] = assay: Antimicrobial activity against methicillin-sensitive Staphylococcus aureus by broth microdilution/CLSI method; assay type: functional; settings: Staphylococcus aureus; read-out: MIC
Staphylococcus aureus [2] = assay: Antimicrobial activity against methicillin, quinolone-resistant Staphylococcus aureus by broth microdilution/CLSI method; assay type: functional; settings: Staphylococcus aureus; read-out: MIC
Moraxella catarrhalis = assay: Antimicrobial activity against Moraxella catarrhalis by broth microdilution/CLSI method; assay type: functional; settings: Moraxella catarrhalis; read-out: MIC
Escherichia coli [3] = assay: Antimicrobial activity against wild-type Escherichia coli Eco523 by broth microdilution/CLSI method; assay type: functional; settings: Escherichia coli, Eco523; read-out: MIC
Escherichia coli [4] = assay: Antimicrobial activity against Escherichia coli tolC- by broth microdilution/CLSI method; assay type: functional; settings: Escherichia coli; read-out: MIC
[5] = Octanol-phosphate buffer distribution coefficient, log D of the compound at pH 7.4 by shake flask method; assay type: physicochemical
[6] = Percentage unbound in human plasma; assay type: ADME, cell-free
[7] = Solubility of the compound; assay type: physicochemical
[8] = Ratio of MIC for methicillin, quinolone-resistant Staphylococcus aureus to fraction unbound in human plasma; assay type: ADME
[9] = Clearance in rat at 10 mg/kg, iv; assay type: ADME, organism-based; design: dose 10 mg/kg, route intravenous; settings: in vivo

Chain of DNA gyrase subunit B (P0A0K8 whole entry): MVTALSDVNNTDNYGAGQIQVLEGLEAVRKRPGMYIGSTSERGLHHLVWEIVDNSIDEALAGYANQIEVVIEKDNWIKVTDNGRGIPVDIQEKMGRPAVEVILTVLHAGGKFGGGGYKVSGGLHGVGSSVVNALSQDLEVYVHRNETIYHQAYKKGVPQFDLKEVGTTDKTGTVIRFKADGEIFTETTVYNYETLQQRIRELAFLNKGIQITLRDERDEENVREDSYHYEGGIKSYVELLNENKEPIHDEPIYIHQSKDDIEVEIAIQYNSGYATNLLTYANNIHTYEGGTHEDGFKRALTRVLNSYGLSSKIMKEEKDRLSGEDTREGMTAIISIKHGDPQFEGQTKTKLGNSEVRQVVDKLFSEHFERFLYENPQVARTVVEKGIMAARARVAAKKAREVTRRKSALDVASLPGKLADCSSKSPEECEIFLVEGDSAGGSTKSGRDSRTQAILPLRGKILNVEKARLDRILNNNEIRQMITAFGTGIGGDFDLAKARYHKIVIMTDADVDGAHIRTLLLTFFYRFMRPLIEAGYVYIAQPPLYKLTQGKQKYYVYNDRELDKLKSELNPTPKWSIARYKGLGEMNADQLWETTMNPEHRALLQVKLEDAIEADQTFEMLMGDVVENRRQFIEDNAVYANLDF

Row | Structure (SMILES) | MIC (Haemophilus influenzae) [mg/L] | IC50 (DNA gyrase subunit B) [µM] | MIC (Streptococcus pneumoniae) [mg/L] | MIC (Streptococcus pyogenes) [mg/L] | MIC (Staphylococcus aureus [1]) [mg/L] | MIC (Staphylococcus aureus [2]) [mg/L] | MIC (Moraxella catarrhalis) [mg/L] | MIC (Escherichia coli [3]) [mg/L] | MIC (Escherichia coli [4]) [mg/L] | logD [5] | fraction unbound [6] | solubility [7] [µM] | Ratio [8] | clearance [9] [L/h/kg]
1 | CO[C@H]1CN(c2nc(C(=O)O)c(C)s2)CC[C@H]1NC(=O)c1[nH]c(C)c(Cl)c1Cl | 0.25 (≈ 0.559 µM) | < 0.01 | 0.031 (≈ 0.0693 µM) | 0.063 (≈ 0.141 µM) | 0.13 (≈ 0.291 µM) | 0.13 (≈ 0.291 µM) | 0.063 (≈ 0.141 µM) | > 8 | 0.25 (≈ 0.559 µM) | 1.2 | 0.007 | > 1000 | 19 | 
2 | COCc1nc(N2CC[C@@H](NC(=O)c3[nH]c(C)c(Cl)c3Cl)[C@@H](OC)C2)sc1C(=O)O | 0.35 (≈ 0.733 µM) | < 0.01 | 0.12 (≈ 0.251 µM) |  | 0.5 (≈ 1.05 µM) | 1 (≈ 2.09 µM) | 0.063 (≈ 0.132 µM) | > 8 | 0.5 (≈ 1.05 µM) | 0.44 | 0.034 | > 1000 | 29 | 
3 | CO[C@H]1CN(c2nc(-c3ccccn3)c(C(=O)O)s2)CC[C@H]1NC(=O)c1[nH]c(C)c(Cl)c1Cl | 0.5 (≈ 0.98 µM) | < 0.0098 | < 0.06 | < 0.06 | < 0.06 |  | < 0.06 | 8 (≈ 15.7 µM) | 0.13 (≈ 0.255 µM) | > 2.5 | 0.003 | < 1 | < 21 | 
4 | COCn1ccnc1-c1nc(N2CC[C@@H](NC(=O)c3[nH]c(C)c(Cl)c3Cl)[C@@H](OC)C2)sc1C(=O)O | 0.5 (≈ 0.92 µM) | < 0.01 | < 0.06 | < 0.06 | < 0.06 |  | < 0.06 | 16 (≈ 29.4 µM) | 0.25 (≈ 0.46 µM) | 0.24 | 0.071 | 170 (≈ 92.4 µg/mL) | < 0.9 | 1.62
5 | CO[C@H]1CN(c2nc(-c3csc(N)n3)c(C(=O)O)s2)CC[C@H]1NC(=O)c1[nH]c(C)c(Cl)c1Cl | 0.5 (≈ 0.941 µM) | < 0.0098 | < 0.06 | < 0.06 | < 0.06 |  | < 0.06 | 4 (≈ 7.53 µM) | < 0.06 | 3 | < 0.01 | < 1 | < 6.3 | 
6 | CO[C@H]1CN(c2nc(-c3cncnc3)c(C(=O)O)s2)CC[C@H]1NC(=O)c1[nH]c(C)c(Cl)c1Cl | 1.6 (≈ 3.13 µM) | < 0.01 | < 0.1 | 0.4 (≈ 0.782 µM) | 3.2 (≈ 6.26 µM) | 3.2 (≈ 6.26 µM) | 0.4 (≈ 0.782 µM) | > 100 | 0.8 (≈ 1.56 µM) | 0.35 | 0.011 | 260 (≈ 133 µg/mL) | 290 | 
7 | CO[C@H]1CN(c2nc(C(=O)NC[C@H](C)OC)c(C(=O)O)s2)CC[C@H]1NC(=O)c1[nH]c(C)c(Cl)c1Cl | 0.13 (≈ 0.237 µM) | < 0.01 | 0.016 (≈ 0.0292 µM) | < 0.008 | 0.031 (≈ 0.0565 µM) | 0.031 (≈ 0.0565 µM) | < 0.008 | > 8 | 0.5 (≈ 0.912 µM) |  | 0.027 |  | 1.1 | 0.78
8 | CO[C@H]1CN(c2nc(C(=O)N(C)C)c(C(=O)O)s2)CC[C@H]1NC(=O)c1[nH]c(C)c(Cl)c1Cl (racemic) | 8 (≈ 15.9 µM) | < 0.01 | 4 (≈ 7.93 µM) |  | 8 (≈ 15.9 µM) | > 8 | 2 (≈ 3.97 µM) | > 8 | 2 (≈ 3.97 µM) | -1 | 0.13 | > 1000 | > 62 | 
9 | CO[C@H]1CN(c2nc(-c3cn(C)cn3)c(C(=O)O)s2)CC[C@H]1NC(=O)c1[nH]c(C)c(Cl)c1Cl | 2 (≈ 3.9 µM) | < 0.01 | < 0.06 | < 0.06 | 0.13 (≈ 0.253 µM) | 0.13 (≈ 0.253 µM) | < 0.06 | 16 (≈ 31.2 µM) | < 0.06 | 2.5 | 0.019 | 3 (≈ 1.54 µg/mL) | 6.8 | 
10 | CO[C@H]1CN(c2nc3cccc(C(=O)O)c3s2)CC[C@H]1NC(=O)c1[nH]c(C)c(Cl)c1Cl | 0.031 (≈ 0.0641 µM) | < 0.01 | 0.032 (≈ 0.0662 µM) |  | 0.031 (≈ 0.0641 µM) | 0.031 (≈ 0.0641 µM) | < 0.001 | 8 (≈ 16.6 µM) | 0.25 (≈ 0.517 µM) | 1.7 | < 0.01 | < 1 | > 31 | 3.6
11 | CO[C@H]1CN(c2nc(-c3nccn3C)c(C(=O)O)s2)CC[C@H]1NC(=O)c1[nH]c(C)c(Cl)c1Cl | 0.25 (≈ 0.487 µM) | < 0.01 | < 0.06 | < 0.06 | < 0.06 |  | < 0.06 | 8 (≈ 15.6 µM) | < 0.06 | > 3 | 0.011 | 12 (≈ 6.16 µg/mL) | 5.2 | 
